# Test results from paper PMC9810445 (Biomolecules & Therapeutics, 2022).
# Biological target: T1, CYP6A8 (Drosophila melanogaster, UniProt Q27593)
# T1 sequence (Q27593 1-506): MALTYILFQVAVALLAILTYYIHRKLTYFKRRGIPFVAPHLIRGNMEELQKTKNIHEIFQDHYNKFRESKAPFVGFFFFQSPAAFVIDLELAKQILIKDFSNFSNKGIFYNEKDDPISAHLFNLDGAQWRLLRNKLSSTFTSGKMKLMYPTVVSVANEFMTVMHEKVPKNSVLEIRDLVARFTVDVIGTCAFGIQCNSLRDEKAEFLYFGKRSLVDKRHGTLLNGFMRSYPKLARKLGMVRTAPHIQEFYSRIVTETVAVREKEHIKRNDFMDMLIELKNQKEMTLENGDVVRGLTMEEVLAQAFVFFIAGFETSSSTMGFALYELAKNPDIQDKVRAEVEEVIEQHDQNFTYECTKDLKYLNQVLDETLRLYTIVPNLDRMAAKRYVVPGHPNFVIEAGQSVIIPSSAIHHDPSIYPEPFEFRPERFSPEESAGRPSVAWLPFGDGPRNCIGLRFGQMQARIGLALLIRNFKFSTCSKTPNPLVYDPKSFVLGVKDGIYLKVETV
# Test: UV-visible spectral binding titration
# In short: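 Recombinant C-terminally His6-tagged CYP6A8 was expressed in E. coli from pCW and purified by Ni2+-NTA chromatography. Enzyme was diluted to 1 µM in 100 mM potassium phosphate (pH 7.6) and split between sample and reference cuvettes. Fatty acid was added stepwise and 350–500 nm difference spectra were recorded. Kd was derived by plotting the peak-to-trough absorbance difference against ligand concentration.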
row,Kd,Compound
1,144 ± 20 µM,CCCCCCCCCC(=O)O [capric acid]
2,28 ± 4 µM,CCCCCCCCCCCC(=O)O [lauric acid]
3,713 ± 46 µM,CCCCCCCC(=O)O [octanoic acid]
